SR-BI uptake up: SR-BI HDL lipid transfer activation. CHO ldlA[mSR-BI] cells, DiI-HDL uptake fluorescence, 3 h; 100 = double the neutral-control signal. activation, % at 12.5 µM. hit rate 0.096% among 320,000. AID 504775;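 active = mean replicate activation of at least 60% and every replicate at or above 60%; inconclusive = mean or all-replicate condition met, but not both; inactive = mean below 60% and not all replicates reaching 60%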;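 note: 0% = median plate neutral-control signal and 100% = twice that signal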
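Material – SR-BI-overexpressing, LDLR-lacking CHO cells · Medium – BSA-supplemented, HEPES-buffered Ham's F12, pH 7.4 · Doses – single concentration · Times – compound with DiI-HDL co-incubation, 3 h at 37 °C · Measured by – bottom-read fluorescence, 550/595 nm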
SR-BI DiI inh: mouse SR-BI HDL lipid transfer inhibition; Q61009; ldlA[mSR-BI] CHO cells, DiI-HDL uptake fluorescence, 3 h; inhibition, % at 12.5 µM; hit rate 0.96% among 320,000; AID 488896;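 active = mean replicate inhibition of at least 70% and a set share of replicates each scoring 70 or more; inconclusive = meets just one of the two criteria; inactive = fails both criteria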;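 note: 0% = median of neutral control wells and 100% = median of positive control wells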
Target sequence (Q61009 whole entry, looked up): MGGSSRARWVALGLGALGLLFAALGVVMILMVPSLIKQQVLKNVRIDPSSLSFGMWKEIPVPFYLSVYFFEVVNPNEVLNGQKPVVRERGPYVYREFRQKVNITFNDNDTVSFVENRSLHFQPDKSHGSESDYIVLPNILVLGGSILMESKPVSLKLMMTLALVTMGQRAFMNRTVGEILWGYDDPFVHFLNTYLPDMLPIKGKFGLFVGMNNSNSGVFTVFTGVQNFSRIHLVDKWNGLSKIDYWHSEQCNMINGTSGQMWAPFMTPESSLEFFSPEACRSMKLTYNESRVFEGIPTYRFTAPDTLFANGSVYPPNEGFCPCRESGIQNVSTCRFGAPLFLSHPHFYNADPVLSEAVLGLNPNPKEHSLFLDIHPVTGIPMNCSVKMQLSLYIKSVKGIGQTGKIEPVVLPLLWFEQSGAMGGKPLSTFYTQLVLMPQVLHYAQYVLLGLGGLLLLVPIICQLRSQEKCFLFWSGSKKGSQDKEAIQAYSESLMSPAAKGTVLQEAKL
GAA850 FXN act: increases GAA850 frataxin promoter reporter activity. activation, % at 6 µM. hit rate 0.56% among 360,000. HEK293 lucGAA850 FXN promoter luciferase reporter, 24 h; percent of 10 µM SAHA response;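 active = activation above the average of all compounds screened plus 3 SD, cutoff fixed separately per campaign, cut at about 7.5% in these data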;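 note: 0% = DMSO wells and 100% = 10 µM SAHA wells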
AHR activator: activators of human aryl hydrocarbon receptor; P35869; AHR-responsive luciferase reporter cells, luminescence; activation, % at 5 µM; hit rate 2.5% among 320,000; AID 2796; in the data active = activation above about 47%;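 note: 0% = vehicle wells and 100% = reference agonist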
GASC-1 inh: human JMJD2C demethylase inhibition | GST-JMJD2C(1-420) H3K9me3 demethylation, DELFIA europium | inhibition, % at 2.35 µM | hit rate 0.069% among 330,000 | AID 2099;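 active = more than half of a compound's replicate wells show inhibition beyond 50%, single wells judged on their own value; inconclusive = some, but no more than half, of replicates pass 50% inhibition; inactive = no replicate passes 50% inhibition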;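 note: signal counts dimethyl H3K9 product captured on neutravidin plate; 0% = median of DMSO wells and 100% = 0.3 times that DMSO median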
An asterisk follows results filed as active; ? = inconclusive; · = no result given. Shown are actives, neighbours in structure and some others; about 3.7% of the full set was active somewhere.

SMILES	SR-BI uptake up	SR-BI DiI inh	GAA850 FXN act	AHR activator	GASC-1 inh
O=C(O)c1ccc(-n2cccc2/C=C2/NC(=O)N(c3cccc(Cl)c3)C2=O)cc1	18	-18	2	·	·
Cc1c(NC(=O)c2ccc3nsnc3c2)cccc1[N+](=O)[O-]	19	-19	2	52*	1
O=C(CSc1nccc(=O)[nH]1)N1CCOCC1	3	-3	1	-3	0
CC(=O)Nc1ccc(-c2cc(N)n(-c3ccccc3)n2)cc1	17	-17	8	72*	-8
Cc1ccc(C(=O)n2nc(-n3cccc3)c3c(C)cc(C)nc32)cc1	22	-22	1	·	2
COc1ccccc1NC(=O)Nc1nc(CC(=O)Nc2cc(F)ccc2F)cs1	-97	97*	2	63*	?
Cc1cc(Nc2ccccc2)n(-c2ccccc2)n1	-1	1	-1	3	8
Fc1ccc(NC(=S)NN=Cc2ccccc2Cl)cc1	-18	18	0	·	·
C[C@]12C[C@H](O)[C@H]3[C@@H](CCC4=CC(=O)CC[C@@]43C)[C@@H]1CC[C@@H]2C(=O)CO	87*	-6	2	2	57
N/C(=N\N=C\c1ccco1)SC1CC(=O)N(c2ccc(C(=O)O)cc2)C1=O (configuration not stated)	60*	-60	0	9	2
CCOC(=O)c1cnc2cc(-c3ccc(Cl)cc3)nn2c1N	-86	86*	3	28	-5
Cc1cc(C)c(-c2cc(NC(=O)COC(=O)c3ccc(CO)cc3)n(-c3ccccc3)n2)cc1C	-29	29	1	2	-7
COc1cccc(/C=N/n2c(=S)n(C)c3ccccc32)c1OC	-16	16	5	2	8
O=C(Cn1nc(-c2ccc(Cl)cc2)ccc1=O)NCc1ccc2c(c1)OCO2	2	-2	1	54*	24
Cn1c(=O)c2cn(-c3ccccc3)cc2n(C)c1=O	3	-3	1	9	-1
O=c1[nH]c2cc3c(cc2cc1CN(Cc1cccnc1)C(=S)NCc1ccco1)OCCO3	19	-19	-1	28	-1
NC(=O)COc1ccc(C(=O)NCC2(N3CCOCC3)CCCCC2)cc1	13	-13	1	-1	-6
C/C=C(\C)C(=O)Nc1cccc(C2=NOC3(C2)C[C@@H](C(N)=O)N(C(=O)c2cc([N+](=O)[O-])cc([N+](=O)[O-])c2C)C3)c1 (some centres not stated)	-30	30	-2	0	-8
Cc1nc2c3ccccc3[nH]c(=O)n2n1	-14	14	-2	7	1
CCn1c(C)c(C)c2cc(C(=O)NCCN3CCCCCC3)ccc21	-75	75*	-2	9	-13
CCCc1c(C(=O)N/N=C/c2cccs2)nnn1-c1nonc1N	-2	2	-2	61*	38
Nc1cccc(-c2cn3cc(C(F)(F)F)cc(Cl)c3n2)c1	6	-6	1	63*	-5
COc1ccc(C2C(C#N)=C(N)Oc3cc(O)ccc32)cc1OC (configuration not stated)	28	-28	2	5	11
Cc1ccc2nc(-c3ccccn3)oc2c1	-1	1	4	61*	5
COc1cccc(OCCCn2cc(/C=C3/C(=N)N4C=C(C)SC4=NC3=O)c3ccccc32)c1	-51	51	0	51*	-1
SMILES	SR-BI uptake up	SR-BI DiI inh	GAA850 FXN act	AHR activator	GASC-1 inh
CCC(CC)C(=O)c1c[nH]c(C(=O)NCc2ccc(F)cc2)c1	6	-6	2	5	-11
COc1ccc(Cl)cc1C(=O)N/N=C/c1ccc(N2CCOCC2)cc1	-37	37	1	53*	11
CC1Sc2ccc(S(=O)(=O)CCC(=O)NC3CCCC(C)C3C)cc2NC1=O (configuration not stated)	15	-15	-1	0	5
Nc1ccccc1C(=O)NNC1=C(C(=O)C(F)(F)F)CCC1	-98	98*	2	16	3
COc1ccc(Cl)cc1NC(=O)Nc1cccc([N+](=O)[O-])c1C	-78	78*	0	9	8
O=C(Nc1ccccc1F)NC1CCCc2ccccc21 (configuration not stated)	-24	24	0	-1	8
Cc1cc(Cl)c(OCCCCNC(C)(C)C)c(Br)c1	·	·	·	6	-18
O=C(NCc1ccco1)C1CCN(S(=O)(=O)c2ccccc2C(F)(F)F)CC1	·	10	-1	-1	4
CCc1nnc(NC(=O)CSc2nnc(CNC(=O)c3cc(OC)c(OC)c(OC)c3)o2)s1	11	-11	1	1	-10
COc1ccc(S(=O)(=O)N(CC(=O)Nc2ccc3c(c2)OCO3)c2ccccc2OC)cc1	-5	5	-3	47*	-16
COc1ccc(N(CC(=O)Nc2cc(Cl)ccc2C)S(=O)(=O)c2c(C)n[nH]c2C)cc1	1	-1	-5	5	-45
CC(C)C(NC(=O)c1ccc(C(C)(C)C)cc1)C(=O)Nc1cccc(S(N)(=O)=O)c1 (configuration not stated)	-14	14	-1	1	-26
Cc1cc(=O)oc2ccc(OCc3ccccc3)cc12	-30	30	0	51*	35
CC(C)c1onc(C(=O)NCc2ccccc2)c1[N+](=O)[O-]	21	-21	0	1	-1
Cc1cc(C(O)c2ncc(-c3ccccc3)[nH]2)ccc1F (configuration not stated)	·	·	0	·	·
CCSc1nc2c(c(=O)[nH]1)C(c1ccncc1)C(C(=O)OC(C)C)=C(C)N2 (configuration not stated)	9	-9	4	48*	0
Cc1cc(C(=O)CSc2nc3ccccc3c(=O)n2C)c(C)n1Cc1ccc2c(c1)OCO2	-18	18	-4	0	5
CCc1ccc(N2C(=O)Cc3c2nc(N)c(C#N)c3N)cc1	5	-5	4	52*	16
OC(c1cccc(Cl)c1)c1nc(-c2ccoc2)cs1 (configuration not stated)	·	·	0	·	·
COc1ccccc1CCNC(=O)C1CCN(c2nnc(C)c3c(C)n(-c4ccc(C)cc4)nc23)CC1	-80	80*	-1	-1	-5
Cc1c(C(=O)NNC(=O)c2ccccc2O)oc2ccc(Br)cc12	-129	129*	1	51*	0
CC(C)(C)NC(=O)CC1C[C@H](C(=O)N2CCOCC2)[C@@]2(C)c3[nH]c4ccccc4c3CCN2C1=O (some centres not stated)	-77	77*	1	-1	0
CC(=O)NC(c1cccc([N+](=O)[O-])c1)c1ccc2cccnc2c1O (configuration not stated)	9	-9	-8	·	-10
Cc1ccc(NC(=O)c2ccco2)c(NC(=O)c2ccc(Cl)cc2)c1	-12	12	-4	56*	16
C/C(=N\NC(=O)c1ccc(CN2CCOCC2)cc1)c1ccc([N+](=O)[O-])cc1	-71	71*	2	-2	2
c1ccc2nc(-c3ccc4c(c3)OCO4)ccc2c1	-32	32	2	65*	1

Assay outcomes deposited in PubChem BioAssay by several laboratories.
